Experimental data published in ChEMBL document CHEMBL1132156, “Synthesis and structure-activity relationships of potential anticancer agents: alkylcarbamates of 3-(9-acridinylamino)-5-hydroxymethylaniline” (J Med Chem, 1999).

What was measured:
[1] = tested on: Mus musculus; test: […] anticancer activity against B6D2F-1 mice bearing Sarcoma 180 measured by the average weight change(g) after day 7 at an intraperitoneal dose of 3(mg/kg).; assay type: functional
Outline: (§1)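 Male B6D2F1 mice (8 weeks old, 20–25 g) were inoculated sc with 3×10^6 Sarcoma 180 cells on day 0. Dosing was ip, QDx5, starting on day 1. Groups were 4 control mice and 2 mice per dose. Average body weight change (g) and treated/control tumor volume were evaluated on days 7, 10 and 14.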

[2] = tested on: Mus musculus; test: […] anticancer activity against B6D2F-1 mice bearing Sarcoma 180 measured by the Average tumor vol after day 7 at an intravenous dose of 7(mg/kg).
[3] = tested on: Mus musculus; test: […] anticancer activity against B6D2F-1 mice bearing Lewis Lung Carcinoma measured by the Average tumor vol after day 10 at an intraperitoneal dose of 6(mg/kg).; assay type: functional
Outline: (§2)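 Male B6D2F1 mice (8 weeks old, 20–25 g) received 4×10^6 Lewis lung carcinoma cells sc on day -2. Dosing was ip, QDx5, starting on day 1. Groups were 4 control mice and 3 mice per dose. Tumor size and average body-weight change were evaluated on days 7, 10 and 14. Tumor volume is expressed as the treated/control ratio.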

[4] = tested on: Mus musculus; test: […] anticancer activity against B6D2F-1 mice bearing P388 leukemia measured by the Average tumor vol after day 11 at an intravenous dose of 7(mg/kg).; assay type: functional
[5] = tested on: Mus musculus; test: […] anticancer activity against B6D2F-1 mice bearing P388 leukemia measured by the average weight change(g) after day 9 at an intravenous dose of 15(mg/kg).; assay type: functional
Outline: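 Male B6D2F1 mice (8 weeks old, 20–25 g) were implanted iv on day 0 with P388/0 ascites cells (0.2 mL; ascites:saline = 1.10). Tumor grew in the liver. Drug was given iv via the tail vein, Q2Dx5, on days 1, 3, 5, 7 and 9. Body weight was recorded on days 1, 7, 9 and 11 and reported as the average change (g).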

[6] = tested on: HL-60; test: In vitro inhibition of human leukemic HL-60 cell growth in culture; assay type: functional, cell-based
Outline: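 HL-60 cells were seeded at 5×10^4 cells/mL in RPMI 1640 with 10% heat-inactivated FBS, penicillin and streptomycin, at 37 °C in 5% CO2. Cells were exposed for 72 h to six or seven drug concentrations, run in duplicate. Viability was read by XTT-tetrazolium microculture absorbance, and IC50 was derived from median-effect plot analysis.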

[7] = tested on: Mus musculus; test: […] anticancer activity against B6D2F-1 mice bearing Lewis Lung Carcinoma measured by the average weight change(g) after day 10 at an intraperitoneal dose of 3(mg/kg).; assay type: functional; outline: as §2
[8] = tested on: Mus musculus; test: […] anticancer activity against B6D2F-1 mice bearing P388 leukemia measured by the Average survival time(day+/-SD) at an intravenous dose of 15(mg/kg).; assay type: functional
Outline: (§3)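 Male B6D2F1 mice, 8 weeks old, 20–25 g. P388/0 ascites cells (0.2 mL, ascites:saline 1.10) were implanted iv on day 0, and the tumor grew in the liver. Drug was given iv by tail vein on days 1, 3, 5, 7 and 9 (Q2Dx5), with 4–5 mice per group. Survival time was scored as 8 a.m. (0.0), 1 p.m. (0.25) or 5 p.m. (0.5) deaths. %ILS was averaged against untreated controls, and toxic deaths were counted.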

[9] = tested on: Mus musculus; test: […] anticancer activity against B6D2F-1 mice bearing P388 leukemia measured by the increase in lifespan(%) at an intravenous dose of 15(mg/kg).; assay type: functional; outline: as §3
[10] = tested on: Mus musculus; test: […] anticancer activity against B6D2F-1 mice bearing Lewis Lung Carcinoma measured by the Average tumor vol after day 14 at an intraperitoneal dose of 6(mg/kg).; assay type: functional; outline: as §2
[11] = tested on: Mus musculus; test: […] anticancer activity against B6D2F-1 mice bearing Lewis Lung Carcinoma measured by the average weight change(g) after day 14 at an intraperitoneal dose of 3(mg/kg).; assay type: functional; outline: as §2
[12] = tested on: Mus musculus; test: […] anticancer activity against B6D2F-1 mice bearing P388 leukemia measured by the average weight change(g) after day 7 at an intravenous dose of 10(mg/kg).; assay type: functional
Outline: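 Male B6D2F1 mice (8 weeks old, 20–25 g) were implanted iv on day 0 with P388/0 ascites cells (0.2 mL; ascites:saline 1.10), which grew in the liver. Drug was given iv via the tail vein, Q2Dx5, on days 1, 3, 5, 7 and 9. Groups had 4–5 mice. Day 1 value is mean body weight; later days are weight change.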

[13] = tested on: Mus musculus; test: […] anticancer activity against B6D2F-1 mice bearing Sarcoma 180 measured by the Average tumor vol after day 7 at an intravenous dose of 5(mg/kg).
[14] = tested on: Mus musculus; test: […] anticancer activity against B6D2F-1 mice bearing Sarcoma 180 measured by the average weight change(g) after day 7 at an intraperitoneal dose of 5(mg/kg).; assay type: functional; outline: as §1
[15] = tested on: Mus musculus; test: […] anticancer activity against B6D2F-1 mice bearing P388 leukemia measured by the average body weight(g) after day 1 at an intravenous dose of 10(mg/kg).
[16] = tested on: Mus musculus; test: […] anticancer activity against B6D2F-1 mice bearing Sarcoma 180 measured by the average weight change(g) after day 14 at an intraperitoneal dose of 3(mg/kg).
[17] = tested on: Mus musculus; test: […] anticancer activity against B6D2F-1 mice bearing Lewis Lung Carcinoma measured by the average weight change(g) after day 7 at an intraperitoneal dose of 3(mg/kg).; assay type: functional; outline: as §2
[18] = tested on: Mus musculus; test: […] anticancer activity against B6D2F-1 mice bearing Sarcoma 180 measured by the Average tumor vol after day 14 at an intravenous dose of 5(mg/kg).
[19] = tested on: Mus musculus; test: […] anticancer activity against B6D2F-1 mice bearing P388 leukemia measured by the Average tumor vol after day 10 at an intravenous dose of 7(mg/kg).; assay type: functional
[20] = tested on: Mus musculus; test: […] anticancer activity against B6D2F-1 mice bearing Sarcoma 180 measured by the average weight change(g) after day 7 at an intraperitoneal dose of 7(mg/kg).; assay type: functional; outline: as §1
[21] = tested on: Mus musculus; test: […] anticancer activity against B6D2F-1 mice bearing Sarcoma 180 measured by the Average tumor vol after day 7 at an intravenous dose of 3(mg/kg).
[22] = tested on: Mus musculus; test: […] anticancer activity against B6D2F-1 mice bearing Lewis Lung Carcinoma measured by the Average tumor vol after day 10 at an intraperitoneal dose of 3(mg/kg).; assay type: functional; outline: as §2
[23] = tested on: Mus musculus; test: […] anticancer activity against B6D2F-1 mice bearing P388 leukemia measured by the Average tumor vol after day 10 at an intravenous dose of 3(mg/kg).; assay type: functional
[24] = tested on: Mus musculus; test: […] anticancer activity against B6D2F-1 mice bearing P388 leukemia measured by the average survival time(day+/-SD) at an intravenous dose of 10(mg/kg)..; assay type: functional; outline: as §3
[25] = tested on: Mus musculus; test: […] anticancer activity against B6D2F-1 mice bearing P388 leukemia measured by the Average tumor vol after day 14 at an intravenous dose of 3(mg/kg).; assay type: functional
[26] = tested on: Mus musculus; test: […] anticancer activity against B6D2F-1 mice bearing P388 leukemia measured by the increase in lifespan(%) at an intravenous dose of 10(mg/kg)..; assay type: functional; outline: as §3

CCOC(=O)Nc1cc(CO)cc(Nc2c3ccccc3nc3ccccc23)c1 was tested. Which Average weight change [1] did it give?
The Average weight change was -2 g.

What about the Average tumor volume [2] of the same compound?
The Average tumor volume was 0.22.

What about the Average tumor volume [3] of the same compound?
The Average tumor volume was 0.37.

What about the Average tumor volume [4] of the same compound?
Its Average tumor volume is less than 0.01.

And the Average weight change [5]?
Its Average weight change is -2 g.

What about the IC50 [6] of the same compound?
The IC50 was 4.4 nM.

What about the Average weight change [7] of the same compound?
The Average weight change was -1.3 g.

And the Average survival [8]?
The Average survival was 13.2 days.

And the Increase in life-span [9]?
Its Increase in life-span is 106%.

What about the Average tumor volume [10] of the same compound?
Its Average tumor volume is 0.52.

And the Average weight change [11]?
The Average weight change was -0.8 g.

And the Average weight change [12]?
Its Average weight change is -0.2 g.

And the Average tumor volume [13]?
The Average tumor volume was 0.06.

What about the Average weight change [14] of the same compound?
The Average weight change was -2.6 g.

What about the Body weight [15] of the same compound?
The Body weight was 22.9 g.

And the Average weight change [16]?
Its Average weight change is -0.8 g.

And the Average weight change [17]?
Its Average weight change is -2.3 g.

What about the Average tumor volume [18] of the same compound?
The Average tumor volume was 0.8.

And the Average tumor volume [19]?
The Average tumor volume was less than 0.01.

What about the Average weight change [20] of the same compound?
Its Average weight change is -3.4 g.

What about the Average tumor volume [21] of the same compound?
Its Average tumor volume is 1.24.

What about the Average tumor volume [22] of the same compound?
The Average tumor volume was 0.63.

And the Average tumor volume [23]?
Its Average tumor volume is 1.21.

What about the Average survival [24] of the same compound?
Its Average survival is 18.4 days.

And the Average tumor volume [25]?
Its Average tumor volume is 0.74.

And the Increase in life-span [26]?
The Increase in life-span was 188%.
